In ChEMBL document CHEMBL4390675, “Dopamine D4 Receptor-Selective Compounds Reveal Structure-Activity Relationships that Engender Agonist Efficacy” (J Med Chem, 2019):
Activity calls are given as the source filed them. The rule behind the calls is not given here.

Key:
D(4) dopamine receptor [1] = target: T1, D(4) dopamine receptor (Homo sapiens, UniProt P21917); assay: Agonist activity at human D4 receptor expressed in CHOK1 cells assessed as induction of beta-arrestin recruitment measured after 90 mins by luminescence assay; assay type: cell-based
T1 sequence (P21917 whole entry): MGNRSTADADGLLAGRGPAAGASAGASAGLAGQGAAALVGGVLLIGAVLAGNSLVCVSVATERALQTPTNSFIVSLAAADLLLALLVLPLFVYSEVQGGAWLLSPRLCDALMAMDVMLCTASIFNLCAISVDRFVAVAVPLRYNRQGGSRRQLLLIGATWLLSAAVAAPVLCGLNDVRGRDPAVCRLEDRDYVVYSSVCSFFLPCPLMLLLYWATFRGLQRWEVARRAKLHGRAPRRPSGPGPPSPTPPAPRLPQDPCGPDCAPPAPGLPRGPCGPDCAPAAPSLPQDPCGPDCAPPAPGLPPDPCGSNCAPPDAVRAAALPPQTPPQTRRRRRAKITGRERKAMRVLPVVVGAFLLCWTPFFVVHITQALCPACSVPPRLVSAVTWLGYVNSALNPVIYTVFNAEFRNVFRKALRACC
Method in brief: (§1)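 PathHunter enzyme-complementation assay in CHO-K1 cells stably expressing human D2R long isoform, D3R or D4R, seeded overnight in Ham's F12/10% FBS. Compounds were diluted in PBS with 0.2 μM sodium metabisulfite and applied at multiple concentrations for 90 min at 37 °C. Detection reagent was added for 45–60 min at room temperature, then luminescence was read. Values are % of maximal dopamine response, from nonlinear regression of triplicate runs, mean ± SEM, n = 3–4.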

D(4) dopamine receptor [2] = target: T1, D(4) dopamine receptor; assay: Agonist activity at human D4 receptor expressed in CHOK1 cells assessed as inhibition of forskolin-induced cAMP accumulation measured after 30 mins by Eu-cAMP tracer based TR-FRET assay; assay type: functional, cell-based
Method in brief: (§2)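 LANCE Ultra TR-FRET cAMP assay in CHO-K1 cells stably expressing human D2R long isoform or D4R. Cells were plated in HBSS/5 mM HEPES/0.2 μM metabisulfite, then immediately given compound plus forskolin (10 μM final) for 30 min at room temperature. Eu-cAMP tracer and ULight-anti-cAMP were added for 2 h in the dark. Values are % of maximal dopamine signal, nonlinear regression of triplicate runs, n = 3–4.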

D(3) dopamine receptor [3] = target: T2, D(3) dopamine receptor (Homo sapiens, UniProt P35462); assay: Antagonist activity at human D3 receptor expressed in CHOK1 cells assessed as inhibition of dopamine-induced beta-arrestin recruitment measured after 90 mins by luminescence assay; assay type: cell-based
Method in brief: (§3)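 Antagonist-mode PathHunter β-arrestin assay in CHO-K1 cells stably expressing human D2R long isoform or D3R, seeded overnight. Compound dilutions in PBS with 0.2 μM metabisulfite were co-incubated with an EC80 dopamine concentration for 90 min at 37 °C. Detection reagent was added for 45–60 min at room temperature, then luminescence was read. Values are % of dopamine EC80 response, from nonlinear regression of triplicate runs, n = 3–4.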

D(3) dopamine receptor [4] = target: T2, D(3) dopamine receptor; assay: Displacement of [3H]N-methylspiperone from human D3 receptor expressed in HEK293 cell membranes measured after 60 mins by scintillation counting method
Method in brief: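 HEK293 cells stably expressing human D3R; membranes in EBSS buffer pH 7.4, stored at −80 °C. 20 μg protein/well with 0.4 nM [3H]N-methylspiperone (final), half-log dilutions in 30% DMSO, in triplicate. 60 min at room temperature, then GF/B filtration. Nonspecific binding with 10 μM (+)-butaclamol.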

D(2) dopamine receptor [5] = target: T3, D(2) dopamine receptor (Homo sapiens, UniProt P14416); assay: Agonist activity at human D2L receptor expressed in CHOK1 cells assessed as induction of beta-arrestin recruitment measured after 90 mins by luminescence assay; assay type: cell-based; method in brief: as §1
D(3) dopamine receptor [6] = target: T2, D(3) dopamine receptor; assay: Agonist activity at human D3 receptor expressed in CHOK1 cells assessed as induction of beta-arrestin recruitment measured after 90 mins by luminescence assay; assay type: cell-based; method in brief: as §1
D(2) dopamine receptor [7] = target: T3, D(2) dopamine receptor; assay: Antagonist activity at human D2L receptor expressed in CHOK1 cells assessed as suppression of dopamine-induced inhibition of forskolin-stimulated cAMP accumulation measured after 30 mins by Eu-cAMP tracer based TR-FRET assay relative to dopamine; assay type: cell-based; conditions: 0.5 h
D(2) dopamine receptor [8] = target: T3, D(2) dopamine receptor; assay: Agonist activity at human D2L receptor expressed in CHOK1 cells assessed as inhibition of forskolin-induced cAMP accumulation measured after 30 mins by Eu-cAMP tracer based TR-FRET assay; assay type: cell-based; method in brief: as §2
D(2) dopamine receptor [9] = target: T3, D(2) dopamine receptor; assay: Antagonist activity at human D2L receptor expressed in CHOK1 cells assessed as inhibition of dopamine-induced beta-arrestin recruitment measured after 90 mins by luminescence assay relative to control; assay type: cell-based; method in brief: as §3
D(4) dopamine receptor [10] = target: T1, D(4) dopamine receptor; assay: Displacement of [3H](R)-(+)-7-OH-DPAT from human D4.4 receptor expressed in HEK293 cell membranes measured after 90 mins by scintillation counting method
Method in brief: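 HEK293 cells stably expressing human D4.4R; membranes used fresh in 50 mM Tris, 10 mM MgCl2, 1 mM EDTA, pH 7.4. 60 μg protein/well with 3 nM [3H]-(R)-(+)-7-OH-DPAT (final), half-log dilutions in 30% DMSO, in triplicate. 90 min at room temperature, then GF/B filtration. Nonspecific binding with 10 μM (+)-butaclamol.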

D(4) dopamine receptor [11] = target: T1, D(4) dopamine receptor; assay: Displacement of [3H]N-methylspiperone from human D4.4 receptor expressed in HEK293 cell membranes measured after 60 mins by scintillation counting method
Method in brief: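 Frozen HEK293 membranes stably expressing human D4.4R (30 μg/well) in EBSS-bicarbonate buffer, pH 7.4, were incubated with 0.4 nM [3H]N-methylspiperone and half-log compound dilutions (30% DMSO vehicle) for 60 min at room temperature. Nonspecific binding was defined by 10 μM (+)-butaclamol. Samples were filtered on GF/B filters and counted by scintillation.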

D(4) dopamine receptor [12] = target: T1, D(4) dopamine receptor; assay: Antagonist activity at human D4 receptor expressed in CHOK1 cells assessed as suppression of dopamine-induced inhibition of forskolin-stimulated cAMP accumulation measured after 30 mins by Eu-cAMP tracer based TR-FRET assay; assay type: functional, cell-based
D(4) dopamine receptor [13] = target: T1, D(4) dopamine receptor; assay: Antagonist activity at human D4 receptor expressed in CHOK1 cells assessed as inhibition of dopamine-induced beta-arrestin recruitment measured after 90 mins by luminescence assay; assay type: cell-based; conditions: read-out: IC50
D(3) dopamine receptor [14] = target: T2, D(3) dopamine receptor; assay: Displacement of [3H](R)-(+)-7-OH-DPAT from human D3 receptor expressed in HEK293 cell membranes measured after 90 mins by scintillation counting method
Method in brief: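 Fresh HEK293 hD3R membranes (40 μg/well) in 50 mM Tris, 10 mM MgCl2, 1 mM EDTA, pH 7.4 were incubated with 0.5 nM [3H]-(R)-(+)-7-OH-DPAT and half-log compound dilutions in 30% DMSO for 90 min at room temperature. Nonspecific binding was defined with 10 μM (+)-butaclamol. Samples were filtered on PEI-soaked GF/B filters and counted by scintillation.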

[15] = target: D(1B) dopamine receptor (Homo sapiens) (UniProt P21918); assay: Antagonist activity at D5 receptor (unknown origin) stably expressed in CHOK1 cells assessed as inhibition of dopamine-induced beta-arrestin recruitment measured after 90 mins by luminescence assay; assay type: cell-based
[16] = target: D(1A) dopamine receptor (Homo sapiens) (UniProt P21728); assay: Antagonist activity at D1 receptor (unknown origin) stably expressed in CHOK1 cells assessed as inhibition of dopamine-induced beta-arrestin recruitment measured after 90 mins by luminescence assay; assay type: cell-based
[17] = target: D(1B) dopamine receptor (Homo sapiens) (UniProt P21918); assay: Agonist activity at D5 receptor (unknown origin) stably expressed in CHOK1 cells assessed as induction of beta-arrestin recruitment measured after 90 mins by luminescence assay; assay type: cell-based
[18] = target: D(1A) dopamine receptor (Homo sapiens) (UniProt P21728); assay: Agonist activity at D1 receptor (unknown origin) stably expressed in CHOK1 cells assessed as induction of beta-arrestin recruitment measured after 90 mins by luminescence assay; assay type: cell-based
[19] = target: T4, D(4) dopamine receptor (Homo sapiens) (UniProt P21917); assay: Antagonist activity at human D4 receptor expressed in CHOK1 cells assessed as inhibition of dopamine-induced beta-arrestin recruitment measured after 90 mins by luminescence assay relative to control; assay type: cell-based; set-up: concentration or dose not given beside the values
T4 sequence (whole entry): T1 sequence (P21917 whole entry)

[20] = target: T4, D(4) dopamine receptor (Homo sapiens); assay: Agonist activity at human D4 receptor expressed in CHOK1 cells assessed as induction of beta-arrestin recruitment measured after 90 mins by luminescence assay relative to control; assay type: cell-based; method in brief: as §1
[21] = target: T4, D(4) dopamine receptor (Homo sapiens); assay: Antagonist activity at human D4 receptor expressed in CHOK1 cells assessed as suppression of dopamine-induced inhibition of forskolin-stimulated cAMP accumulation measured after 30 mins by Eu-cAMP tracer based TR-FRET assay relative to dopamine; assay type: functional, cell-based; set-up: concentration or dose not given beside the values
[22] = target: T4, D(4) dopamine receptor (Homo sapiens); assay: Agonist activity at human D4 receptor expressed in CHOK1 cells assessed as inhibition of forskolin-induced cAMP accumulation measured after 30 mins by Eu-cAMP tracer based TR-FRET assay relative to dopamine; assay type: functional, cell-based; method in brief: as §2

T3 sequence (P14416 whole entry): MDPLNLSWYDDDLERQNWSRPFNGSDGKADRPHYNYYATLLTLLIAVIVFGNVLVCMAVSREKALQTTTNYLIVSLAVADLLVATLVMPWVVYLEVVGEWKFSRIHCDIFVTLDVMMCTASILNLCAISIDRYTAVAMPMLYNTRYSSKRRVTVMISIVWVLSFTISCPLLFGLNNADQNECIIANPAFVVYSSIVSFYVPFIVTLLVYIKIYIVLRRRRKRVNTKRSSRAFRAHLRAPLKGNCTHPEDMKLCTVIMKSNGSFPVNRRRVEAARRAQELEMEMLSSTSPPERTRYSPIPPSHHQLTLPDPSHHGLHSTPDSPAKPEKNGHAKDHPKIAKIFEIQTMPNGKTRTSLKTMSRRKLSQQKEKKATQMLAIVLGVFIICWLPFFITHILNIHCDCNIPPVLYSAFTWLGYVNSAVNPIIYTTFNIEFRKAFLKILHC
T2 sequence (P35462 whole entry, canonical isoform): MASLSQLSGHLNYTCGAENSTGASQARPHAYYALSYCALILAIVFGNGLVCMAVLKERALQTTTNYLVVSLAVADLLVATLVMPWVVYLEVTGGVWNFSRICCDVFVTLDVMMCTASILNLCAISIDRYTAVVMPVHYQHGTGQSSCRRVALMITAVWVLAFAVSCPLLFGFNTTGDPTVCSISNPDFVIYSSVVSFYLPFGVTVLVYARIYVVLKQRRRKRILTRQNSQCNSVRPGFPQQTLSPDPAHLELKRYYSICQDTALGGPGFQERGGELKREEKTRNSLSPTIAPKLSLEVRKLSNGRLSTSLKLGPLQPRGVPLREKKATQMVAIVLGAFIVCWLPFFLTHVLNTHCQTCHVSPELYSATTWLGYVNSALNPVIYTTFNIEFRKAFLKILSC
Sequence of D(1A) dopamine receptor (Homo sapiens) (P21728 whole entry): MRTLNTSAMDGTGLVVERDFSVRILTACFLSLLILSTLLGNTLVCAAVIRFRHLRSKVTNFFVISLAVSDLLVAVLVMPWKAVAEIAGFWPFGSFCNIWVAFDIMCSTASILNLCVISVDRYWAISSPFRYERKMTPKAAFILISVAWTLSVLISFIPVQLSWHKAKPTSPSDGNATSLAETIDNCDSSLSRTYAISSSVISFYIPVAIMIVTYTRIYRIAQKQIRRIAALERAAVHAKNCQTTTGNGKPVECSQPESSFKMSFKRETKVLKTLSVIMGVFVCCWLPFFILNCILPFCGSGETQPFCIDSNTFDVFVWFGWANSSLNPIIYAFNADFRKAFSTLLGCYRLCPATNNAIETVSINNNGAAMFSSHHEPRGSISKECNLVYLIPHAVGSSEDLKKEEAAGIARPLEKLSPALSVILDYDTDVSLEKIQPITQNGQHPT
Sequence of D(1B) dopamine receptor (Homo sapiens) (P21918 whole entry): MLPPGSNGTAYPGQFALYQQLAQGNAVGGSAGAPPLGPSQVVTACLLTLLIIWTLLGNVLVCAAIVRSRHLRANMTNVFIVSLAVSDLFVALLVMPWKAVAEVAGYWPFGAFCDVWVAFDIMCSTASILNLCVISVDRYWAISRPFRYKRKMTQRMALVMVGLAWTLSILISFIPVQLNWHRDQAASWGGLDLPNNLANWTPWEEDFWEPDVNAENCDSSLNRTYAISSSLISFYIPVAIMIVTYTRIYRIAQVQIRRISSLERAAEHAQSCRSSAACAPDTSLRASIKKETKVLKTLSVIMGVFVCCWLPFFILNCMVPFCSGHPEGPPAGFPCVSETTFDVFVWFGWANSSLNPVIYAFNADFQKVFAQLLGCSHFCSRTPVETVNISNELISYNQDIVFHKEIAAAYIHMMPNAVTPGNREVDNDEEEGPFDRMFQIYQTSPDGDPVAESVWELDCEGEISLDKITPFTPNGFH

| EC50 (D(4) dopamine receptor [1]) | EC50 (D(4) dopamine receptor [2]; read-out: EC50) | SMILES | EC50 (D(4) dopamine receptor [2]) | IC50 (D(3) dopamine receptor [3]) | Ki (D(3) dopamine receptor [4]) | EC50 (D(2) dopamine receptor [5]) | EC50 (D(3) dopamine receptor [6]) | inhibition (INH) (D(2) dopamine receptor [7]) | EC50 (D(2) dopamine receptor [8]) | INH (D(2) dopamine receptor [9]) | Ki (D(4) dopamine receptor [10]) | Ki (D(4) dopamine receptor [11]) | IC50 (D(4) dopamine receptor [12]) | IC50 (D(4) dopamine receptor [13]) | Ki (D(3) dopamine receptor [14]) | other results |
| --- | --- | --- | --- | --- | --- | --- | --- | --- | --- | --- | --- | --- | --- | --- | --- | --- |
| Not Active |  | Cc1cccc(NC(=O)CN2CCC(c3ccc(Cl)cc3)CC2)c1 | Not Active | Not Active | 26.3 µM | Not Active | Not Active | 97.5% | Not Active | 100% |  |  |  |  |  |  |
| Not Active | 0.568 µM | Cc1cccc(NC(=O)CCN2CCN(c3ncccn3)CC2)c1 |  |  | 4.53 µM | Not Active | Not Active |  | Not Active | 94.6% | 0.033 µM | 0.526 µM | 2.12 µM | 0.43 µM | 9.35 µM | inhibition [15]: inactive; IC50 (D(3) dopamine receptor [3]; read-out: IC50): > 50 µM; inhibition [16]: inactive; Activity [17]: inactive; Activity [18]: inactive |
| Not Active |  | Cc1ccc(C2CCN(CC(=O)Nc3cccc(C)c3)CC2)cc1 | Not Active | Not Active | 3.68 µM | Not Active | Not Active | 100% | Not Active | 100% |  | 0.11 µM | 3.06 µM | 7.35 µM |  |  |
| Not Active | 0.539 µM | CCc1cccc(NC(=O)CN2CCC(c3ccccn3)CC2)c1 |  | Not Active | 0.496 µM | Not Active | Not Active | 96.6% | Not Active | 100% |  | 0.0823 µM | 1.91 µM | 2.62 µM |  |  |

| SMILES | EC50 (D(4) dopamine receptor [1]) | EC50 (D(4) dopamine receptor [2]; read-out: EC50) | EC50 (D(4) dopamine receptor [2]) | IC50 (D(3) dopamine receptor [3]) | Ki (D(3) dopamine receptor [4]) | EC50 (D(2) dopamine receptor [5]) | EC50 (D(3) dopamine receptor [6]) | inhibition (INH) (D(2) dopamine receptor [7]) | EC50 (D(2) dopamine receptor [8]) | INH (D(2) dopamine receptor [9]) | Ki (D(4) dopamine receptor [10]) | Ki (D(4) dopamine receptor [11]) | IC50 (D(4) dopamine receptor [12]) | IC50 (D(4) dopamine receptor [13]) | Ki (D(3) dopamine receptor [14]) | other results |
| --- | --- | --- | --- | --- | --- | --- | --- | --- | --- | --- | --- | --- | --- | --- | --- | --- |
| Cc1cccc(NC(=O)CN2CCN(c3ccc(Cl)cn3)CC2)c1 | Not Active |  | Not Active | Not Active | > 50 µM | Not Active | Not Active | 98.3% | Not Active | 100% | 0.0125 µM | 0.095 µM | 4.7 µM | 7.78 µM | > 10 µM |  |
| Cc1cccc(NC(=O)CN2CCN(c3cccc4ccccc34)CC2)c1 |  | 0.108 µM |  | Not Active | 11.5 µM | Not Active | Not Active | 100% | Not Active | 100% | 0.00165 µM | 0.0284 µM | 2.52 µM | 4.25 µM | 1.25 µM | inhibition [19]: 96.7%; EC50 (D(4) dopamine receptor [1]; read-out: EC50): 9.21 µM; Emax [20]: 16.4%; inhibition [21]: 73.8%; Emax [22]: 27.8% |
| CCc1cccc(NC(=O)CN2CCN(c3ccc(Cl)cn3)CC2)c1 | Not Active |  | Not Active | Not Active | > 50 µM | Not Active | Not Active | 100% | Not Active | 100% |  | 0.172 µM | 7.06 µM | 10.4 µM |  |  |
| Cc1ccc(C2CCN(CC(=O)Nc3cccc(C)c3)CC2)nc1 | Not Active |  | Not Active | Not Active | > 50 µM | Not Active | Not Active | 100% | Not Active | 100% | 0.00687 µM | 0.0417 µM | 0.453 µM | 0.394 µM | > 10 µM |  |
